Experiment: SAD study tolerability/safety
Assay type: in vivo, human
How it was run: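 Healthy men aged 18–55 years, single oral doses of 10–2,000 mg, 6 active and 2 placebo per cohort, staggered dosing. Fasted dosing, plus a fed period in the 300 mg cohort after at least 7 days washout. Subjects were confined until 48 h post-dose, with follow-up at 29–34 days. AEs, vital signs, ECG, examination and laboratory tests were summarised descriptively.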

[1] = SAD, all doses, fasted conditions, 36 subjects

SMILES: CCCCCN1C[C@H](O)[C@@H](O)[C@H](O)[C@@H]1CO [sinbaglustat, (2S,3R,4R,5S)‐2‐(hydroxymethyl)‐1‐pentylpiperidine‐3,4,5‐triol]
- AEs in the 30, 300, and 2,000 mg cohort (SAD): No AE was reported
- Dizziness (subjects) (SAD 10 mg (n = 6)): 1
- Number of subjects with at least 1 AE (SAD 10 mg (n = 6)): 1
- Total number of AEs (SAD 10 mg (n = 6)): 1
- Number of subjects with at least 1 AE (SAD 100 mg (n = 6)): 3
- Rash (subjects) (SAD 100 mg (n = 6)): 1
- Total number of AEs (SAD 100 mg (n = 6)): 3
- AEs under fed conditions (SAD 300 mg fed): no AE was reported
- Headache (subjects) (SAD 1,000 mg (n = 6)): 2
- Nausea (subjects) (SAD 1,000 mg (n = 6)): 1
- Number of subjects with at least 1 AE (SAD 1,000 mg (n = 6)): 3
- Palpitations (subjects) (SAD 1,000 mg (n = 6)): 1
- Viral upper respiratory tract (subjects) (SAD 1,000 mg (n = 6)): 1
- Vomiting (subjects) (SAD 1,000 mg (n = 6)): 1
- subjects reporting AEs (of 36 treated) (SAD, all doses, fasted conditions): 7
- subjects reporting AEs [1]: 19%
- total AEs reported [1]: 13
- serious AEs, severe AEs, AEs leading to discontinuation (whole study (SAD and MAD), up to end‐of‐study): No serious AEs, severe AEs, or AEs leading to study or treatment discontinuation occurred
